Reference: ChEMBL document CHEMBL1144025, “1,3-Dipropyl-8-(1-phenylacetamide-1H-pyrazol-3-yl)-xanthine derivatives as highly potent and selective human A(2B) adenosine receptor antagonists” (Bioorg Med Chem, 2008)

Legend:
Format in all cases: cell-based
Adenosine receptor A3 = target: T1, Adenosine receptor A3 (Homo sapiens, UniProt P0DMS8); experiment: Displacement of [3H]MRE3008F20 from human adenosine A3 receptor expressed in CHO cells
T1 sequence (P0DMS8 whole entry): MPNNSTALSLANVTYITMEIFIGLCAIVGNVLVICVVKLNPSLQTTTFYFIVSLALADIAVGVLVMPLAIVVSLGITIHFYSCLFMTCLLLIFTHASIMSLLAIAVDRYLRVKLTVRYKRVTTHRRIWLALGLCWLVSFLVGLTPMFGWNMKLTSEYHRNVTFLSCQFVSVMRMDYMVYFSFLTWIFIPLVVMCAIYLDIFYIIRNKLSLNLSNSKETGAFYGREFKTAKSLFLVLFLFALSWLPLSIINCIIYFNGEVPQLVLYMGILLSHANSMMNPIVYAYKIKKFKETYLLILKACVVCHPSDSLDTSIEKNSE
Outline: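 Membranes (50 µg protein/assay) in 50 mM Tris-HCl, 10 mM MgCl2, 1 mM EDTA, pH 7.4, incubated 120 min at 4 °C with [³H]MRE3008F20 and at least 6–8 ligand concentrations. Nonspecific binding defined with 1 µM MRE 3008F20. Glass fiber filtration and counting. Ki via Cheng-Prusoff; n = 3–6.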

Adenosine receptor A2a = Adenosine receptor A2a (Homo sapiens, UniProt P29274); experiment: Displacement of [3H]ZM-241385 from human adenosine A2A receptor expressed in CHO cells
Chain of Adenosine receptor A2a (P29274 whole entry): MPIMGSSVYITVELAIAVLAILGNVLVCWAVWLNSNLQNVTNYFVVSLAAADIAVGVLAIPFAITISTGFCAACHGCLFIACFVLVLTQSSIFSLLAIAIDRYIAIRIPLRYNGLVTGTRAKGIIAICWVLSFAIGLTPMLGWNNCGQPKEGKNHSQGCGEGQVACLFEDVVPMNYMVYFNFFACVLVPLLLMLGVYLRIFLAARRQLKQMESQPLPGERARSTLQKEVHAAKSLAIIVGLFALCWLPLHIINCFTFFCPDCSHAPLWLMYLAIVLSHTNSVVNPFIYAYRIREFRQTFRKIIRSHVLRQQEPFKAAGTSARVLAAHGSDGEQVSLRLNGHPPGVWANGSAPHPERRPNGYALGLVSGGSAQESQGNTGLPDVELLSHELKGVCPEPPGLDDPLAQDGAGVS
Outline: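 Membranes (50 µg protein/assay) in 50 mM Tris-HCl, 10 mM MgCl2, pH 7.4, incubated 60 min at 4 °C with [³H]ZM241385 and at least 6–8 concentrations of compound. Nonspecific binding defined with 1 µM ZM 241385. GF/B filtration and counting. Ki by Cheng-Prusoff; n = 3–6.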

Adenosine receptor A1 = target: T2, Adenosine receptor A1 (Homo sapiens, UniProt P30542); experiment: Displacement of [3H]DPCPX from human adenosine A1 receptor expressed in CHO cells
T2 sequence (P30542 whole entry): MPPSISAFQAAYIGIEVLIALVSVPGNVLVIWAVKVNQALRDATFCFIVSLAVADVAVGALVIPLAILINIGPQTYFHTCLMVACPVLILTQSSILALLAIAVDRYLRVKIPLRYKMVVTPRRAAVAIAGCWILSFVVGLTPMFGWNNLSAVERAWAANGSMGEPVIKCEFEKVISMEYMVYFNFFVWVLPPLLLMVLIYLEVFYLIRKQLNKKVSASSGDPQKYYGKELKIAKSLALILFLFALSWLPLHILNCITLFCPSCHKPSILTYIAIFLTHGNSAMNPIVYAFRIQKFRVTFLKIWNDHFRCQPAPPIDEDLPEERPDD

Adenosine receptor A2b = target: T3, Adenosine receptor A2b (Homo sapiens, UniProt P29275); experiment: Displacement of [3H]MRE2029F20 from human adenosine A2B receptor expressed in HEK293 cells
T3 sequence (P29275 whole entry): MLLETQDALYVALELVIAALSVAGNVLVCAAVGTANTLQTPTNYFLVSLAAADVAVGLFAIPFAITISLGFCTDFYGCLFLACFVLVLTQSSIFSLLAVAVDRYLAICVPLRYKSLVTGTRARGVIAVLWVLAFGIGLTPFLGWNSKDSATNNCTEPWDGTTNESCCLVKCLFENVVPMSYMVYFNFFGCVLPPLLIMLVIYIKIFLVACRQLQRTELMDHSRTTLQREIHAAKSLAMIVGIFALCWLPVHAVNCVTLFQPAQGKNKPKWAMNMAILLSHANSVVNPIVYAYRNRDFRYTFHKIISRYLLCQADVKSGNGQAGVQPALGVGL
Outline: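 Membranes (50 µg protein/assay) in 50 mM Tris-HCl, 10 mM MgCl2, 1 mM EDTA, pH 7.4, incubated 120 min at 4 °C with [³H]MRE2029F20 and at least 6–8 compound concentrations. Nonspecific binding defined with 1 µM MRE 2029F20. GF/B filtration, scintillation counting. Ki via Cheng-Prusoff; n = 3–6.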

Row | SMILES | Ki (Adenosine receptor A3) [µM] | Ki (Adenosine receptor A2a) [µM] | Ki (Adenosine receptor A1) [µM] | Ki (Adenosine receptor A2b) [µM]
1 | CCCn1c(=O)c2[nH]c(-c3cc(C)n(CC(=O)Nc4ccc(F)cc4)n3)nc2n(CCC)c1=O | > 1 | – | – | –
2 | CCCn1c(=O)c2[nH]c(-c3cc(C)n(CC(=O)Nc4ccccc4)n3)nc2n(CCC)c1=O | > 1 | – | – | –
3 | CCCn1c(=O)c2[nH]c(-c3cc(C)n(CC(=O)Nc4ccc(N(C)C)cc4)n3)nc2n(CCC)c1=O | > 1 | – | – | > 1
4 | CCCn1c(=O)c2[nH]c(-c3cc(OCC(=O)Nc4ccc(OC)c(OC)c4)nn3C)nc2n(CCC)c1=O | > 1 | > 1 | > 1 | –
5 | CCCn1c(=O)c2[nH]c(-c3cc(CC)n(CC(=O)Nc4ccc(Cl)cc4)n3)nc2n(CCC)c1=O | > 1 | – | – | > 1
6 | CCCn1c(=O)c2[nH]c(-c3cc(C)n(CC(=O)Nc4ccc(OC)c(OC)c4)n3)nc2n(CCC)c1=O | > 1 | – | – | –
7 | CCCn1c(=O)c2[nH]c(-c3cc(C)n(CC(=O)Nc4cccc5ccccc45)n3)nc2n(CCC)c1=O | > 1 | – | – | > 1
8 | CCCn1c(=O)c2[nH]c(-c3nn(CC(=O)Nc4ccc(Cl)cc4)c(C)c3I)nc2n(CCC)c1=O | > 1 | – | – | > 1
9 | CCCn1c(=O)c2[nH]c(-c3cc(C)n(CC(=O)Nc4ccc(Cl)c(Cl)c4)n3)nc2n(CCC)c1=O | > 1 | – | – | –
10 | CCCn1c(=O)c2[nH]c(-c3cc(C)n(CC(=O)Nc4ccc(OC)cc4)n3)nc2n(CCC)c1=O | > 1 | – | – | –
11 | CCCn1c(=O)c2[nH]c(-c3cc(C)n(CC(=O)Nc4cccc(OC)c4)n3)nc2n(CCC)c1=O | > 1 | – | – | –
12 | CCCn1c(=O)c2[nH]c(-c3cc(C)n(CC(=O)Nc4ccc(C)c(C)c4)n3)nc2n(CCC)c1=O | > 1 | – | – | –

Second part, the compound after the results:

Row | Ki (Adenosine receptor A3) [µM] | Ki (Adenosine receptor A2a) [µM] | Ki (Adenosine receptor A1) [µM] | Ki (Adenosine receptor A2b) [µM] | SMILES
13 | > 1 | – | – | – | CCCn1c(=O)c2[nH]c(-c3cc(C)n(CC(=O)Nc4cccc(Cl)c4)n3)nc2n(CCC)c1=O
14 | > 1 | > 1 | > 1 | – | CCCn1c(=O)c2[nH]c(-c3cc(C)n(CC(=O)Nc4ccc(Cl)cc4)n3)nc2n(CCC)c1=O
15 | > 1 | – | – | – | CCCn1c(=O)c2[nH]c(-c3nn(CC(=O)Nc4ccc(Cl)cc4)c(C)c3Cl)nc2n(CCC)c1=O
16 | > 1 | – | – | – | CCCn1c(=O)c2[nH]c(-c3ccn(CC(=O)Nc4ccc(Cl)cc4)n3)nc2n(CCC)c1=O
17 | > 1 | > 1 | > 1 | – | CCCn1c(=O)c2[nH]c(-c3cc(C)n(CC(=O)Nc4ccc(Br)cc4)n3)nc2n(CCC)c1=O
18 | > 1 | – | – | – | CCCn1c(=O)c2[nH]c(-c3nn(CC(=O)Nc4ccc(Cl)cc4)c(C)c3Br)nc2n(CCC)c1=O
19 | > 1 | – | – | – | CCCn1c(=O)c2[nH]c(-c3cc(C)n(CC(=O)Nc4ccc(I)cc4)n3)nc2n(CCC)c1=O
20 | > 1 | – | – | – | CCCn1c(=O)c2[nH]c(-c3cc(C)n(CC(=O)Nc4ccc(C)cc4)n3)nc2n(CCC)c1=O
